Results as given in ChEMBL document CHEMBL3421610, “Antimalarial activity of 4-amidinoquinoline and 10-amidinobenzonaphthyridine derivatives” (J Med Chem, 2015).
Values after ≈ are worked out from the molar mass of the structure shown. Active and inactive are the calls of the source. The rule behind the calls is not given here.

How the values were obtained:
[1] = Half life in mouse liver microsomes at 1 uM by LC/MS analysis; assay type: ADME
In short: (§1)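 Compound at 1 µM final, diluted from […], with 0.5 mg/mL pooled human or mouse liver microsomes, NADP, MgCl2 and 0.1 M PBS pH 7.4. Reaction started with 1 U/mL G6PD and shaken at 37 °C. Aliquots quenched in cold acetonitrile at 0, 10, 20, 30 and 60 min and quantified by LC/MS. Half-life from log plot of total ion chromatogram area remaining.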

[2] = test system: Plasmodium falciparum; assay: Antimalarial activity against chloroquine-sensitive Plasmodium falciparum D6 assessed as growth inhibition after 18 hrs by [3H]-hypoxanthine uptake assay; assay type: functional, organism-based
In short: (§2)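 P. falciparum clones D6, W2 and TM91C235; modified semiautomated microdilution. Compounds in DMSO, diluted in RPMI 1640 with 10% human plasma, tested over (1.56-100) x 10^-9 M; final DMSO 0.25-0.5%. Inoculum 0.5% parasitemia, 1% hematocrit. 24 h incubation, then [3H]-hypoxanthine added, further 18 h. Harvested and read by scintillation counting; IC50 by nonlinear regression.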

[3] = test system: Plasmodium falciparum; assay: Antimalarial activity against chloroquine-resistant Plasmodium falciparum W2 assessed as growth inhibition after 18 hrs by [3H]-hypoxanthine uptake assay; assay type: functional, organism-based; in short: as §2
[4] = Half life in human liver microsomes at 1 uM by LC/MS analysis; assay type: ADME; in short: as §1
[5] = test system: HepG2; assay: Cytotoxicity against human HepG2 cells after 48 hrs by MTT assay; assay type: cell-based; conditions: HepG2, 48 h
In short: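 HepG2 cells in supplemented MEM, plated at 9570 cells/well in 384-well format and incubated overnight at 37 °C, 5% CO2. Twelve duplicate 1.6-fold dilutions, 57–10,000 ng/ml, incubated 48 h. MTT added for 1 h at room temperature in the dark, formazan dissolved in acidified isopropanol, absorbance read. IC50 by sigmoidal variable-slope nonlinear regression; tryptanthrin control.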

[6] = test system: Plasmodium falciparum; assay: Antimalarial activity against chloroquine-resistant Plasmodium falciparum C235 assessed as growth inhibition after 18 hrs by [3H]-hypoxanthine uptake assay; assay type: functional, organism-based; in short: as §2
[7] = target: hERG (KCNH2) (Homo sapiens, UniProt Q12809); assay: Inhibition of human ERG expressed in CHL cells assessed as tail current at 10 uM after 7 mins by patch clamp assay relative to control; assay type: cell-based; conditions: CHL cells expressing human ERG
Chain of hERG (KCNH2) (Q12809 whole entry): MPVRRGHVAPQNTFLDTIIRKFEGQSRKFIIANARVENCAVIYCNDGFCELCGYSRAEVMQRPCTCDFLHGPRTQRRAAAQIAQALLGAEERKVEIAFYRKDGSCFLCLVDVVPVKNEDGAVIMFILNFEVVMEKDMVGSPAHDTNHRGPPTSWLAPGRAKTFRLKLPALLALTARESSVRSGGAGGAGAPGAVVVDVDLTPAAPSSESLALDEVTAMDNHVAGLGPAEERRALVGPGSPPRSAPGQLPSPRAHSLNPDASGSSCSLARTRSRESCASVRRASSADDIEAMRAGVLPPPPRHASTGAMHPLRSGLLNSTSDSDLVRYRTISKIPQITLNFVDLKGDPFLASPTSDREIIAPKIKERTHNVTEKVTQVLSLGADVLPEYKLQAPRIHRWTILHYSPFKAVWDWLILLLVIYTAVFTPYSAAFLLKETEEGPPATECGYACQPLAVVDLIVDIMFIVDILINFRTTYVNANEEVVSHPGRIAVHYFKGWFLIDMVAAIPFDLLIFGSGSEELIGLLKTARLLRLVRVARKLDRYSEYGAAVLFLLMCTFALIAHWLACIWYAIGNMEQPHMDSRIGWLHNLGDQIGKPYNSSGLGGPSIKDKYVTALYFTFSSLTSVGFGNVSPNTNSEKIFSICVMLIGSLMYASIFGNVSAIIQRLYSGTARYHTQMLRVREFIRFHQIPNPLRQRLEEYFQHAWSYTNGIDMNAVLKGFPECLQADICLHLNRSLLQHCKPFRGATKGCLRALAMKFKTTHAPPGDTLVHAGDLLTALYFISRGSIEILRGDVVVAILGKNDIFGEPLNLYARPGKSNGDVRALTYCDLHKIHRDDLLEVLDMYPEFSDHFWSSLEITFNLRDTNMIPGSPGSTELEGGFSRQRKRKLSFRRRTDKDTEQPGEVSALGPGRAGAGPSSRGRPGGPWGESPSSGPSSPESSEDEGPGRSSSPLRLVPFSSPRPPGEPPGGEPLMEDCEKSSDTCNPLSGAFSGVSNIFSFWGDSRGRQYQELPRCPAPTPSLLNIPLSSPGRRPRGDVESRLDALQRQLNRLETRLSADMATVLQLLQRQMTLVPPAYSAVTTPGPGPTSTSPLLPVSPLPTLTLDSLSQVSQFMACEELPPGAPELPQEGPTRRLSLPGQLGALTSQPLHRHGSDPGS

[8] = test system: Mus musculus; assay: Toxicity in mouse infected with erythrocytic stage of chloroquine resistant Plasmodium berghei ANKA up to 160 mg/kg, po qd administered on day 3, 4 and 5 post infection measured over 30 days; assay type: organism-based, Erythrocyte; parameters: dose 160 mg/kg, route oral; conditions: in vivo, 720 h
In short: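 Male mice of 16-20 g infected intraperitoneally with CQ-resistant P. berghei ANKA (5 x 10^6 infected erythrocytes). Oral dosing once daily on days 3-5, five mice per group. Animals followed for 30 days by blood films; mice losing >20% body weight sacrificed.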

[9] = test system: Plasmodium berghei; assay: Antimalarial activity against erythrocytic stage of chloroquine resistant Plasmodium berghei ANKA infected in mouse assessed as cure rate at 160 mg/kg, po qd administered on day 3, 4 and 5 post infection measured 3 times per week for 30 days, starting from day 3 by Thompson test; assay type: functional, organism-based; parameters: dose 160 mg/kg
In short: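 Male mice of 16-20 g inoculated intraperitoneally with 5 x 10^6 erythrocytes infected with CQ-resistant P. berghei ANKA. Drug given orally as a suspension once daily on days 3, 4 and 5 post-infection, five mice per dose. Blood films from day 3, three times weekly for 30 days. Cure means parasite-negative on day 30 or surviving 30 days. Mice losing >20% body weight sacrificed.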

SMILES	half-life at 1 µM [1] [min]	IC50 [2] [nM]	IC50 [3] [nM]	half-life at 1 µM [4] [min]	IC50 [5] [µg/mL]	IC50 [6] [nM]	inhibition at 7 min, 10 µM [7] [%]	Activity [8]	Activity [9]
CCN(CC)CCN/C(C)=N\c1ccnc2cc(Cl)ccc12	18	189	296	26	1.32 (≈ 4.15 µM)	182	–	–	–
CCN(CC)CCC/N=C(/N=c1\ccn(CCCN(CC)CC)c2cc(Cl)ccc12)c1cccnc1	> 60	2500	3920	> 60	14.1 (≈ 27.7 µM)	2660	–	–	–
COc1ccc2nc3cc(Cl)ccc3c(N(CCCN(C)C)/C(C)=N/CCCN(C)C)c2n1	> 60	11.7	80.8	> 60	1.7 (≈ 3.6 µM)	51	18.3	–	–
OC(c1cc(C(F)(F)F)nc2c(C(F)(F)F)cccc12)C1CCCCN1 (stereo not given) [MEFLOQUINE]	–	–	–	–	–	–	95	–	–
CCN(CC)CCC/N=C(\c1cccnc1)N(CCCN(CC)CC)c1ccnc2cc(Cl)ccc12	> 60	34.8	383	> 60	2.94 (≈ 5.78 µM)	290	–	–	–
C/C(=N/c1ccnc2cc(Cl)ccc12)NCCC1CCN(c2ccncc2)CC1	> 60	36.4	193	> 60	6.73 (≈ 16.5 µM)	64	–	–	–
COc1ccc2nc3cc(Cl)ccc3c(N/C(=N/CCCN(C)C)C(C)C)c2n1	46	2.2	9.7	33	3.56 (≈ 8.6 µM)	4.3	72.1	–	–
CCN(CC)CCN/C(=N\c1ccnc2cc(Cl)ccc12)C(C)C	12	54	97	> 60	12.7 (≈ 36.6 µM)	52	–	Toxic	Active
CCN(CC)CCCC(C)Nc1ccnc2cc(Cl)ccc12 (stereo not given) [CHLOROQUINE]	> 60	–	–	> 60	12 (≈ 37.6 µM)	–	71	–	Active
CCN(CC)CCCN/C(=N\c1ccnc2cc(Cl)ccc12)c1cccnc1	> 60	38.9	203	36	7.87 (≈ 19.9 µM)	79.5	101	–	–
C/C(=N/c1ccnc2cc(Cl)ccc12)NCCc1ccncc1	13	920	617	47	11.3 (≈ 34.7 µM)	719	–	–	–
CCN(CC)CCCN/C(C)=N\c1ccnc2cc(Cl)ccc12	> 60	138	226	> 60	> 10	133	–	–	–
O=C1c2ccccc2-n2c1nc1ccccc1c2=O [TRYPTANTHRIN]	–	–	–	–	0.305 (≈ 1.23 µM)	–	–	–	–
CCN(CC)CCCN(CCCN(CC)CC)/C(C)=N\c1ccnc2cc(Cl)ccc12	> 60	15	121	> 60	3 (≈ 6.73 µM)	33.9	16.2	–	–
CCN(CC)CCC/N=C(\c1ccccc1)N(CCCN(CC)CC)c1ccnc2cc(Cl)ccc12	> 60	6.1	76.8	> 60	4.09 (≈ 8.05 µM)	33.7	21.9	–	–
CN(C)CCC/N=C(\c1ccccc1)N(CCCN(C)C)c1ccnc2cc(Cl)ccc12	> 60	7.1	121	> 60	5.77 (≈ 12.8 µM)	45.4	16.4	–	–
CCN(CC)CCC/N=C(/Nc1c2ccc(Cl)cc2nc2ccc(OC)nc12)c1cccnc1	29	7.2	20.6	32	8.6 (≈ 18 µM)	8.2	63	–	–
C/C(=N/c1ccnc2cc(Cl)ccc12)NCCCN1CCOCC1	22	327	295	25	> 30.3	578	–	–	–
Clc1ccc2c(N(CCCN3CCCCC3)/C(=N/CCCN3CCCCC3)c3ccccc3)ccnc2c1	> 60	1.9	16	31	2.45 (≈ 4.6 µM)	6.95	21.7	–	–
C/C(=N/c1ccnc2cc(Cl)ccc12)NC1CCN(C)CC1	> 60	76	275	> 60	> 30.3	89	–	–	–
COc1ccc2nc3cc(Cl)ccc3c(N/C(=N/CCCN3CCCCC3)C(C)C)c2n1	8	1.1	3.96	9	2.01 (≈ 4.42 µM)	1.94	69.6	–	–
CCN(CC)CCCN(CCCN(CC)CC)/C(=N\c1c2ccc(Cl)cc2nc2ccc(OC)nc12)C(C)C	> 60	1.1	6.1	> 60	0.668 (≈ 1.2 µM)	3.2	32.5	–	–
CC(C)/C(=N/c1ccnc2cc(Cl)ccc12)NC1CCN(Cc2ccccc2)CC1	30	15	58.7	25	5.15 (≈ 12.2 µM)	30.9	51.8	–	–
CCN(CC)CCCCN/C(=N\c1ccnc2cc(Cl)ccc12)C(C)C	42	61	254	55	5.01 (≈ 13.4 µM)	125	54.6	Non-toxic	Active
CCCCN(CCCC)CCC(O)c1cc2c(Cl)cc(Cl)cc2c2cc(C(F)(F)F)ccc12 (stereo not given) [HALOFANTRINE]	–	–	–	–	–	–	100	–	–
CCN(CC)CCC/N=C(/Nc1c2ccc(Cl)cc2nc2ccc(OC)nc12)c1ccccc1	26	1.7	5.6	16	3.7 (≈ 7.77 µM)	2.8	–	–	–
CCN(CC)CCCCCN/C(C)=N\c1ccnc2cc(Cl)ccc12	> 60	125	455	56	12.5 (≈ 34.5 µM)	175	–	–	–
CCN(CC)CCC/N=C(/Nc1c2ccc(Cl)cc2nc2ccc(OC)nc12)C(C)C	22	2	8.8	20	2.06 (≈ 4.67 µM)	3.8	86.5	–	–
Clc1ccc2c(/N=C(\NCCCN3CCCCC3)c3ccccc3)ccnc2c1	18	5.2	15.7	12	5.12 (≈ 12.6 µM)	5.7	93	–	–
CC(C)/C(=N/c1ccnc2cc(Cl)ccc12)NCCCN1CCCCC1	43	34	91	29	> 24.2	56	74.5	Non-toxic	Active
